The list is not random: actives were taken first. Their share in the collection is about 3%.
HTR1E agonist = 5-HT1E (human) receptor agonism; activation, % at 6 µM; AID 574; CHO 5-HT1E Ga15 NFAT-bla reporter, FRET; 0% DMSO wells, 100% control agonist wells; 0.69% of 65,000 active;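 active = activation above a set limit, the screen-wide mean activation plus 3 SD, cut at about 8.5% in these data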;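 note: 100% = positive control agonist at 1 µM giving full maximal response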
5HT1E antag = antagonists of human 5-HT1E serotonin receptor; P28566; CHO 5-HT1E Ga15 NFAT-bla reporter, FRET, antagonist; inhibition, % at 6 µM; 0.99% of 65,000 active; AID 571;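 active = inhibition above a set limit, the mean inhibition across every tested compound plus 3 SD, cut at about 29% in these data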;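 note: signal is the 460 over 535 nm emission ratio of beta-lactamase substrate; 0% = agonist plus DMSO wells and 100% = wells without agonist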
S1P1 ag-PAM = activates or potentiates agonism at human S1P1 receptor; S1P1 CRE-bla cells, forskolin, beta-lactamase FRET, potentiator mode; S1P1 agonist co-added at EC20, 2 nM; 100% = saturating reference agonist, 0% = basal; activation, % at 9.5 µM; 0.57% of 56,000 active; AID 449;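 active = activation above a cutoff set at the mean activation of all tested compounds plus 3 SD, cut at about 54% in these data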;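 note: forskolin at 4 µM as EC80 and the EC20 agonist is SEW2871; 100% = SEW2871 at its EC100 plus forskolin at EC80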
Target sequence (P21453 whole entry, looked up): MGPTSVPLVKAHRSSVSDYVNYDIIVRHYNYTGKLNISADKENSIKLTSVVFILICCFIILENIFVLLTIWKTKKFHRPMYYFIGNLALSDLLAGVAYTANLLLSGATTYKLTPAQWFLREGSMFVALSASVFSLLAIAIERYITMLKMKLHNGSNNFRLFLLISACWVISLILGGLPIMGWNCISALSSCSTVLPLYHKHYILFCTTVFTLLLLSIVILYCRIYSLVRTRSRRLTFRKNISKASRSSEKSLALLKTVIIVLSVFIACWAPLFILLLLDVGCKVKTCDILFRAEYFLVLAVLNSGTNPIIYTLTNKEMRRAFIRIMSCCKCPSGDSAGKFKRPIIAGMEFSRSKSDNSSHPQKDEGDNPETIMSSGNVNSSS
HTR1A agonist = agonists of human 5-HT1a serotonin receptor; P08908; CHO 5-HT1a Ga15 NFAT-bla reporter, FRET ratio; 0% basal, 100% maximal reference agonist; activation, % at 10 µM; 0.56% of 65,000 active;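 active = activation above the screen-wide mean activation plus 3 SD, cut at about 19% in these data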;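 note: 0% = DMSO wells and 100% = 5-CT at EC100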
S1P3 agonist = activates the human S1P3 receptor; Q99500; S1P3 NFAT-BLA reporter cells, agonism, FRET ratio; relative to 1 µM S1P, basal subtracted; activation, % at 4.5 µM; 0.1% of 60,000 active; AID 373;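 active = activation above the screen-wide mean plus 3 SD, cut at about 4.5% in these data, passing the limit was not always enough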
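material = human S1P3 NFAT-BLA reporter CHO cells | schedule = 4 h compound at 37 °C, 2 h substrate at RT | measured by = fluorescent BLA substrate, ex 405 nm, em 460/535 nm ratio | controls = 1 µM S1P reference | replication = primary once, confirmation triplicate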
5HT1a antag = blocks the human serotonin 5-HT1a receptor; 0.68% of 62,000 active; CHO 5-HT1a Ga15 NFAT-bla reporter, antagonist mode; inhibition, % at 10 µM; P08908;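 active = inhibition above the mean of all tested compounds plus 3 SD, cut at about 43% in these data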;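 note: receptor stimulated by 5-CT agonist at 100 nM near EC80; beta-lactamase reporter measured by ratiometric fluorescence of a cleavable substrate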
* marks the source's active call; other numbers are inactive results; nt = no result given.

SMILES	HTR1E agonist	5HT1E antag	S1P1 ag-PAM	HTR1A agonist	S1P3 agonist	5HT1a antag
COc1ccc(C2CC(c3c(O)cc(C)oc3=O)=NCCS2)c(OC)c1 (configuration not stated)	-1	65*	43	-4	-2	39
O=C(CCN1CCN(c2ccc(F)cc2)CC1)Nc1ccc(F)cc1	-1	4	-22	0	-1	36
COc1cccc(C(=O)N2CCN(Cc3ccco3)CC2)c1OC	-1	-2	-23	-3	0	1
CC(=O)n1cc(C2C(=O)CCCC2=O)c2ccccc21	0	-3	-9	-7	0	14
O=C(NCc1ccccc1)N1CCN(c2ccccc2F)CC1	0	1	9	2	0	-4
CCCC(=O)Nc1ccc(-c2nc3cc(C)ccc3o2)cc1	0	-6	70*	0	-1	7
[O-][N+]1=C2CCC/C(=N\O)C2=NC12CCCCC2	0	-3	-9	-4	-1	-9
CCC(=O)Nc1nonc1-c1nc2ccccc2n1Cc1ccc(Cl)c(Cl)c1	0	2	-7	-5	-2	-7
COc1ccccc1N=c1oc2cc(O)ccc2cc1C(N)=O	19*	-25	-52	45*	2	-92
Cc1ccc(-c2nn3c(C)nnc3s2)cc1NCc1c(F)cccc1Cl	2	8	nt	0	-2	45*
Cc1nn(C(=O)CCCC(=O)n2nc(C)c(Cl)c2C)c(C)c1Cl	0	-3	-4	-2	0	0
COc1ccc(N2C(=O)CCC(C(=O)Nc3cccc(C)n3)C2c2ccc(OC)c(OC)c2)cc1 (configuration not stated)	-2	12	nt	29*	nt	0
O=C(O)c1oc2ccc(Br)cc2c1-n1cccc1	0	-3	7	-3	1	-2
COCCCNC(=O)CCCn1c(=O)c2ccccc2n(CC(=O)Nc2c(C)cc(C)cc2C)c1=O	43*	0	5	-3	-1	7
CC1=C(C(=O)OC2CCCCCC2)C(c2ccc(C)o2)C2=C(CCCC2=O)N1 (configuration not stated)	-1	10	-6	-2	-2	27
CN1CCN(Cc2cc(COCc3ccccc3)c3cccnc3c2O)CC1	5	48*	3	-2	-3	28
Cc1c(C(=O)N2CCOCC2)[nH]c2c1C(=O)CC(c1ccccc1Cl)C2 (configuration not stated)	40*	10	-18	-1	-2	20
CSc1nc(N2CCOCC2)c2c3c(sc2n1)CCC3	-2	29*	17	1	0	-4
CCc1nc2ccccc2c(C(=O)OCC(=O)NCCCN2CCCC2=O)c1C	-1	8	4	0	0	-4
Cc1ccc(Nc2cc(C)nn2-c2nc(C)cc(=O)[nH]2)cc1	0	74*	-12	-8	-2	61*
COc1nc(NCCc2ccc(OC)c(OC)c2)nc(OC)n1	0	-5	-10	1	-2	12
COc1ccc(-c2cc(C(=O)N3CCN(C(c4ccccc4)c4ccccc4)CC3)no2)cc1	1	-4	-9	-3	-1	44*
Cc1ccc(-c2nnn(CC(=O)N(Cc3cccs3)C(C(=O)NC(C)(C)C)c3ccco3)n2)o1 (configuration not stated)	0	-13	-48	-2	0	-2
CCN(CC)c1ccc(C2Nc3cccc4cccc(c34)N2)c(O)c1	-2	32*	2	-7	-1	nt
Cc1ccc2c(c1)c1c(n2CC(O)Cn2c(C)nc3ccccc32)C(=O)CCC1 (configuration not stated)	0	-9	-28	73*	-2	29
SMILES	HTR1E agonist	5HT1E antag	S1P1 ag-PAM	HTR1A agonist	S1P3 agonist	5HT1a antag
COc1ccc2[nH]cc(C(O)CN3CCN(c4ccccc4)CC3)c2c1 (configuration not stated)	0	-4	-16	1	-1	13
O=S(=O)(NCc1ccc2c(c1)OCO2)c1cnc[nH]1	0	0	-12	-3	-2	4
O=C(C1CCCN(S(=O)(=O)c2cccs2)C1)N1CCN(C2CCCCC2)CC1 (configuration not stated)	0	-15	-6	-5	-1	6
CCOC(=O)c1ccc2nc(NC(=O)c3cccs3)sc2c1	0	-6	nt	-2	nt	3
Cc1cc(NC(=O)CCC(=O)N(c2ccccc2)C(C(=O)NCC2CCCO2)c2cccnc2)no1 (configuration not stated)	0	-9	-4	0	0	-6
c1ccc(-c2csc3nnc(SCc4ccc5c(c4)OCO5)n23)cc1	1	29*	-21	-3	0	2
CCN(C(=O)C1CCCCC1)c1nnc(-c2cccnc2)s1	0	3	99*	1	0	3
CNC(=O)CCC(=O)Nc1ccc(C(=O)OC)cc1	0	-6	nt	0	0	1
Cc1ccccc1OCc1nnc2n1CC(C)S2 (configuration not stated)	0	3	1	-2	-2	-2
c1ccc2sc(SCc3ccc(-c4nnco4)cc3)nc2c1	-1	7	20	-2	0	12
COc1ccc(N2C(=O)CC(NCc3ccncc3)C2=O)cc1 (configuration not stated)	0	77*	nt	-1	0	1
COc1ccc(OC)c(NC2c3ccccc3C(=O)N2c2cccnc2)c1 (configuration not stated)	0	10	-6	-1	-2	12
COc1ccc(-c2cc(CCCC(=O)NCc3ccccn3)no2)cc1	0	2	-14	-1	1	-8
COc1cc2c(cc1OC)C1=C(C#N)CN(CC(=O)O)CN1CC2	-1	33*	-31	0	0	5
Cc1c(C(=O)O)[nH]c2c1C(=O)CC(c1ccccc1)C2 (configuration not stated)	0	5	nt	0	nt	-12
O=C(CSc1ncn[nH]1)Nc1ccc(Br)cc1F	0	-7	-5	-2	0	-9
Cc1cccc(N2CCN(C(=O)Cc3c(C(=O)O)[nH]c4ccc(Cl)cc34)CC2)c1C	60*	-5	-61	-3	-1	-4
COc1ccc(Cl)cc1NC(=O)CCN1CCN(c2ccccc2C)CC1	1	-6	nt	2	nt	9

Screening results: PubChem, The Scripps Research Institute Molecular Screening Center
